Sampled rows, rich in hits. Any-hit rate of the full collection: about 3%.
Myeloid diff MLP: promotes myeloid progenitor differentiation; ER-HoxA9 myeloid progenitors, lysozyme-GFP differentiation, flow cytometry; calls only at 10 µM; 360,000 tested, 1% active; AID 624256;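 active = normalized GFP-positive differentiation at or above the plate's own cutoff, the solvent-only control mean plus 3 SD; inconclusive = no clear call, values can overlap the other calls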;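 note: cells exposed to compound for four days before flow analysis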
HNF4A DNA FP: change in binding of human HNF4 alpha to DNA; P41235; AID 1224865; 360,000 tested, 0.3% active; HNF4a-FITC DNA binding, fluorescence polarization, 1 h; activity change, % at 10 µM; in the data active = activity change above about 30%, passing the limit was not always enough
Target sequence (P41235 whole entry, looked up): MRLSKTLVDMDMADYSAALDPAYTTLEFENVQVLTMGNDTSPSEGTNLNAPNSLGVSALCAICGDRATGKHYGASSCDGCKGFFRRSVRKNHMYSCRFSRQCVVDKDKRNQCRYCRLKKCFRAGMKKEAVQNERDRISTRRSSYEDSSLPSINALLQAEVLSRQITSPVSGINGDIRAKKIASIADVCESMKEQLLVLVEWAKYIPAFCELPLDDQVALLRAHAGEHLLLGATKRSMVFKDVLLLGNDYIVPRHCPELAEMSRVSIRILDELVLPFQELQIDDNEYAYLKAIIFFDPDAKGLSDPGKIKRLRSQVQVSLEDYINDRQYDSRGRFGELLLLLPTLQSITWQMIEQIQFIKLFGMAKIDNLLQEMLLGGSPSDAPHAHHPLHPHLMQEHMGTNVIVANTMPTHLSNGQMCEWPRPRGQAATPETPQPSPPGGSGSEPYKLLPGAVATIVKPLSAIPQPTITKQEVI
Cardio protect: protects H9c2 cardiomyocytes from peroxide injury. H2O2 injury protection, ATPLite, 2 h. protection from H2O2 cell death, % at 20 µM. 360,000 tested, 0.63% active;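 active = compounds giving at least 50% protection of heart cells from peroxide-induced death in the single-dose screen, raw or plate-pattern-corrected value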;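 note: 0% = DMSO wells with peroxide and 100% = DMSO wells without peroxide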
Pemphigus Ab inh: blocks pemphigus antibody binding to human desmoglein-3; DSG3-coupled beads, scFv-anti-DSG3-GFP binding, flow cytometry; stronger effect = lower value; binding (percent of control), % at 10 µM; 310,000 tested, 0.48% active;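 active = binding more than 3 SD below its plate's average and above zero; inconclusive = below that plate limit but binding exactly zero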;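 note: hits lower antibody fragment binding to DSG3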
SENP1 FRET inh: SENP1 (human) catalytic domain inhibition | recombinant SENP1 catalytic domain, CyPet-SUMO1-YPet FRET cleavage | inhibition, % at 10 µM | 360,000 tested, 0.21% active | AID 624204;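 active = inhibition at least 30% at 10 µM, raw YFP signal under a set limit, fluorescence ratio 0.5 to 1.5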;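 note: 0% = enzyme with DMSO and 100% = no enzyme wells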
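Compound: 10 µM single point, 0.5% DMSO; Test system: hSENP1 catalytic domain, recombinant; Timing: 50 min reaction at room temperature; Technique: FRET, CFP and YFP emission; Control set: no-enzyme wells low, DMSO-plus-enzyme wells high control.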
Exocytosis inh: blocks lytic granule exocytosis | TALL-104 LAMP-1 surface exposure, flow cytometry; cells stimulated with thapsigargin and PMA | inhibition, % at 10 µM | 360,000 tested, 0.66% active;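 active = inhibition above about 55%, limit read from the data; inconclusive = no clear call, values can overlap the other calls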
Exocytosis CP01: blocks lytic granule exocytosis | TALL-104 cells, LAMP-1 externalization, flow cytometry; stimulated with PMA plus thapsigargin | inhibition, % at 10 µM | shares compounds with Exocytosis inh | 1,500 tested, 11% active; in the data active = inhibition above about 60%;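 note: 0% = stimulated vehicle wells and 100% = unstimulated wells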
Numbers without * were called inactive; i = inactive; ? = inconclusive; / = not tested or not shown.

SMILES | Myeloid diff MLP | HNF4A DNA FP | Cardio protect | Pemphigus Ab inh | SENP1 FRET inh | Exocytosis inh | Exocytosis CP01
COc1ccccc1NC(=O)C(C)OC(=O)Cc1ccsc1 (centres undefined) | i | -2 | -1 | 112 | 0 | -3 | /
Cc1ccc(-c2nn(-c3ccccc3)cc2CNCc2ccccc2)cc1 | i | -6 | -20 | / | -1 | 70* | 92*
O=C(C#Cc1ccccc1)c1ccccc1 | i | -1 | -11 | 101 | 2 | 7 | /
O=C(NCc1ccccc1)C(c1cccc2ccccc12)n1c(=O)c(-c2ccco2)nc2ccccc21 (centres undefined) | i | 26 | / | / | -49 | -1 | /
O=C(Nc1cccc(O)c1)c1cccc(S(=O)(=O)N2CCCCCC2)c1 | i | 4 | -4 | 95 | -1 | 59* | -13
CCN(CC)C(=O)C1CCCN(Cc2cccc(Oc3ccccc3)c2)C1 (centres undefined) | i | 1 | -1 | / | 1 | 68* | -13
COc1ccc(OC)c(Nc2c3ccccc3nc3ccccc23)c1 | i | 3 | -17 | 247 | -5 | 67* | -2
CC(N)=Nc1ccc([N+](=O)[O-])cc1 | i | 0 | -6 | 98 | -1 | 1 | /
Cc1cc(NCc2ccccc2)n2ncc(-c3ccccc3)c2n1 | i | 3 | -11 | 98 | 0 | 58* | -11
NNC(=O)C1COc2cc3ccccc3cc2O1 (centres undefined) | i | 0 | 4 | 98 | 1 | -1 | /
COc1ccc(CN(C)CC2CCCN(CCc3ccc(Cl)cc3)C2)cc1OC (centres undefined) | i | -2 | 5 | 97 | 0 | 14 | /
CC(Nc1nc(-c2cccnc2)nc2ccccc12)c1ccc(F)cc1 (centres undefined) | i | 5 | 2 | 116 | -4 | 65* | -3
CCOc1ccc(OCC)c(NS(=O)(=O)c2ccc3c(c2)n(C)c(=O)c(=O)n3C)c1 | i | 3 | -2 | 95 | 2 | -1 | /
CCCN(C(=O)c1ccc(N(C)S(=O)(=O)c2ccc(C)cc2)cc1)C1CCS(=O)(=O)C1 (centres undefined) | i | 0 | -2 | 101 | 0 | 0 | /
CCOc1cccc(CN(C)CC2CCCN(CCc3ccc(Cl)cc3)C2)c1O (centres undefined) | i | -1 | -2 | 111 | -2 | 76* | -2
CC(C)NCC(=O)Nc1c2c(nc3ccccc13)CCC2 | i | 5 | 4 | 124 | -1 | -4 | /
CC(C)n1nccc1N(Cc1ccc(Br)cc1)S(=O)(=O)c1ccccc1 | ? | -2 | -2 | / | -2 | 90* | 11
COc1ccc2nc3c(c(-c4ccccc4)c2c1)CCC3 | i | -7 | 4 | 102 | -1 | 66* | 3
COc1ccccc1NC(=O)COC(=O)CCc1ccc(S(=O)(=O)N2CCOCC2)cc1 | i | 2 | 6 | / | 1 | 6 | /
C#Cc1ccc([C@H]2C=C(C(=O)OCC=C)O[C@@H](OCC)[C@@H]2CCCO)cc1 | i | 6 | -1 | 102 | 1 | 78* | -14
COc1ccc(C2CC(=O)Oc3c(C(CCN4CCCC(C)C4)c4ccc(N(C)C)cc4)c(OC)cc(OC)c32)cc1 (centres undefined) | i | 11 | -14 | 100 | -2 | 72* | -2
CCCN(CC(=O)Nc1ccccc1C)C(=O)COc1ccc2c(c1)CCC2 | i | 3 | -2 | 110 | -1 | -2 | /
Cc1ccccc1OCC(O)CN(Cc1ccccc1O)C1CCCCC1 (centres undefined) | i | -3 | -23 | 115 | 1 | 68* | -13
Cc1ccc(OC(C)C(=O)N=Nc2c(O)[nH]c3ccc([N+](=O)[O-])cc23)cc1 (centres undefined) | i | 3 | -10 | 102 | 3 | 0 | /
CN(C)c1ccccc1C(=O)N1CCCC(C(=O)c2ccc3ccccc3c2)C1 (centres undefined) | i | 3 | -13 | 126 | -1 | -1 | /
SMILES | Myeloid diff MLP | HNF4A DNA FP | Cardio protect | Pemphigus Ab inh | SENP1 FRET inh | Exocytosis inh | Exocytosis CP01
CCOC(=O)C1(CCc2ccccc2)CCN(Cc2cc(OC)c(OC)cc2OC)CC1 | i | 0 | -5 | 113 | -1 | 64* | -2
COc1ccc(-c2cc(-c3ccccc3)c(C#N)c(S(C)=O)n2)cc1 (centres undefined) | ? | -2 | 6 | 99 | -2 | 64* | -4
CC(C)CCNC(=O)C1CCN(Cc2cccc(OCc3ccccc3)c2)CC1 | i | -1 | 0 | 114 | 1 | 69* | -10
CC(C)COP(=O)(CNC(=O)CN1C(=O)c2ccccc2S1(=O)=O)OCC(C)C | i | 3 | 2 | 108 | 0 | 1 | /
CCn1c(=O)c(C(=O)NCc2ccccc2)c(O)c2ccccc21 | i | -2 | 14 | 99 | 2 | 1 | /
CCOc1ccc2nc(SC3CC(=O)N(c4ccc(OC)cc4OC)C3=O)sc2c1 (centres undefined) | i | 1 | -23 | 102 | -2 | 62* | 15
CC(=O)NC(CCC(=O)O)C(=O)O (centres undefined) | i | 2 | -2 | / | 4 | -2 | /
CC(c1ccon1)N(C)Cc1c(C(=O)N(C)Cc2ccccc2)nc2ccccn12 (centres undefined) | i | -2 | 8 | 106 | -1 | 71* | -4
Cc1cccc(NC(=S)N(CCCN2CCOCC2)Cc2ccccn2)c1 | i | 3 | 1 | 120 | 1 | -3 | /
Cc1cccc(OCC(=O)N(Cc2ccco2)c2c(N)n(Cc3ccccc3)c(=O)[nH]c2=O)c1 | i | 4 | -2 | / | -8 | 13 | /
Cc1ccc(CCNS(=O)(=O)c2cc3c(cc2C)NC(=O)CO3)cc1 | i | 0 | -9 | 112 | 0 | -4 | /
CC(=O)N1CCSc2ccc(S(=O)(=O)NCCc3ccc(C)cc3)cc21 | i | 14 | -9 | 104 | 1 | 62* | -10
Nc1c(C(=O)NCc2ccc(F)cc2)c2nc3ccccc3nc2n1CCCN1CCOCC1 | i | 2 | -4 | 95 | -33 | 62* | 90*
Cn1c(NCC(O)c2ccccc2)nc2c1c(=O)n(Cc1ccc(Cl)c(Cl)c1)c(=O)n2C (centres undefined) | i | 3 | 6 | 99 | -1 | 92* | 14
COc1cc(OC)cc(C(=O)NC(C(=O)N2CCc3ccccc3C2)C(C)C)c1 (centres undefined) | i | 4 | -6 | 108 | 2 | 9 | /
C=CCSc1nc2c(C(=O)OCC)nnn2c2ccccc12 | i | 2 | 3 | 97 | 3 | 81* | 0
COc1ccc(NC(=O)c2ccc(F)c(F)c2)c2ccccc12 | i | 2 | 2 | 105 | 2 | 22 | /
O=C(NCC1CCN(Cc2ccc(Cl)cc2)CC1)C1CCCN(c2ncnc3c2nc2n3CCCCC2)C1 (centres undefined) | i | -3 | -2 | / | -3 | 7 | /
COc1ccc(N2C(=O)C(F)(F)C2c2ccc(C)cc2)cc1OC (centres undefined) | i | 1 | -5 | 113 | 3 | -2 | /
O=[N+]([O-])c1ccc(Nc2c3ccccc3nc3ccccc23)cc1 | i | -2 | -18 | 98 | -82 | 11 | /

Screening data as filed in PubChem BioAssay.
